Calls of active or inactive are those of the source. No cut-off for these calls is given here.
Key:
Bile acid receptor = biological target: T1, Bile acid receptor (Homo sapiens, UniProt Q96RI1); assay: Agonist activity at human GST-tagged FXR ligand binding domain assessed as recruitment of Src-1 peptide […] by AlphaScreen assay
T1 sequence (Q96RI1 whole entry): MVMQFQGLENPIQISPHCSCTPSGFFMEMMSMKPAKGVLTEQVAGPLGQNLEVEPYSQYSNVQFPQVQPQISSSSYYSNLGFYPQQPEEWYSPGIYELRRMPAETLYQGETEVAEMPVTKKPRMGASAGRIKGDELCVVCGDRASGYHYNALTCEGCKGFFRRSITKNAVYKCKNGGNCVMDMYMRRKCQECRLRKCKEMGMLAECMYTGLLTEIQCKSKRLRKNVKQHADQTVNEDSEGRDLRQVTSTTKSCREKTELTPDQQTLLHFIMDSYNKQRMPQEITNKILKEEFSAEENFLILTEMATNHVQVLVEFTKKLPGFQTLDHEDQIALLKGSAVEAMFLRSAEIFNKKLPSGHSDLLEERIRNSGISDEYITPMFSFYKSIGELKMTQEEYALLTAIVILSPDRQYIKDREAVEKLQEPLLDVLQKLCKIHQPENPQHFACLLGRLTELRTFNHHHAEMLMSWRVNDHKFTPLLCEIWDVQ

[1] = biological target: T2, Bile acid receptor (Homo sapiens) (UniProt Q96RI1); assay: Agonist activity at human GST-tagged FXR ligand binding domain assessed as recruitment of Src-1 peptide […] by AlphaScreen assay relative to 10 uM of CDCA
T2 sequence (whole entry): T1 sequence (Q96RI1 whole entry)

[2] = biological target: T2, Bile acid receptor (Homo sapiens); assay: Induction of FXR-mediated upregulation of Ostbeta gene in human HepG2 cells after 18 hrs by qRT-PCR analysis relative to obeticholic acid; assay type: cell-based
Method in brief: (§1)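 HepG2 cells were stimulated for 18 h with increasing compound concentrations. Total RNA was random reverse-transcribed, and 10 ng template was run in SYBR Green real-time PCR with 0.3 μM of each primer. Cycling was 95 °C 3 min, then 45 cycles of 95 °C 10 s and 60 °C 30 s, in triplicate. Expression is given as ΔCT against an endogenous control, and relative expression as ΔΔCT.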

[3] = biological target: T2, Bile acid receptor (Homo sapiens); assay: Induction of FXR-mediated down-regulation of Cyp7alpha1 gene in human HepG2 cells after 18 hrs by qRT-PCR analysis; assay type: cell-based; method in brief: as §1
[4] = biological target: T2, Bile acid receptor (Homo sapiens); assay: Induction of FXR-mediated upregulation of Bsep gene in human HepG2 cells after 18 hrs by qRT-PCR analysis; assay type: cell-based; method in brief: as §1

Row | Compound | EC50 (Bile acid receptor; read-out: EC50) [nM] | Efficacy [1] [%] | other results
1 | COc1ccc(C2SC(C)C(=O)Nc3c2c(C)nn3-c2ccccc2C)c(OC)c1 (configuration not stated) | 10500 | 63 | –
2 | Cc1nn(-c2ccccc2F)c2c1C(c1ccc(Oc3ccccc3)cc1)SC(C)C(=O)N2 (mixture of isomers) | 3900 | 72 | –
3 | Cc1nn(-c2ccccc2Cl)c2c1C(c1ccc(Oc3ccccc3)cc1)SC(C)C(=O)N2 (mixture of isomers) | 2700 | 57 | –
4 | CCOc1cccc(-c2ccc([C@H]3S[C@@H](C)C(=O)Nc4c3c(C)nn4-c3ccccc3C)cc2)c1 (racemic) | 3500 | 13 | –
5 | COC(=O)c1cccc(-c2ccc([C@H]3S[C@@H](C)C(=O)Nc4c3c(C)nn4-c3ccccc3C)cc2)c1 (racemic) | – | – | EC50 (Bile acid receptor): Not Active
6 | COC(=O)c1ccc(-c2ccc([C@H]3S[C@@H](C)C(=O)Nc4c3c(C)nn4-c3ccccc3C)cc2)cc1 (racemic) | – | – | EC50 (Bile acid receptor): Not Active
7 | Cc1ccccc1-n1nc(C)c2c1NC(=O)[C@H](C)S[C@@H]2c1ccc(-c2ccco2)cc1 (racemic) | 3600 | 32 | –
8 | Cc1ccccc1-n1nc(C)c2c1NC(=O)[C@H](C)S[C@@H]2c1ccc(-c2ccoc2)cc1 (racemic) | 3500 | 40 | –
9 | Cc1ccccc1-n1nc(C)c2c1NC(=O)[C@H](C)S[C@@H]2c1ccc(-c2cccc(C(=O)O)c2)cc1 (racemic) | – | – | EC50 (Bile acid receptor): Not Active
10 | Cc1ccccc1-n1nc(C)c2c1NC(=O)[C@H](C)S[C@@H]2c1ccc(-c2ccc(C(=O)O)cc2)cc1 (racemic) | – | – | EC50 (Bile acid receptor): Not Active
11 | Cc1ccccc1-n1nc(C)c2c1NC(=O)[C@H](C)S[C@@H]2c1ccc(/C=C/c2ccccc2)cc1 (racemic) | – | – | EC50 (Bile acid receptor): Not Active
12 | Cc1ccccc1-n1nc(C)c2c1NC(=O)[C@H](C)S[C@@H]2c1ccc(-c2cccs2)cc1 (racemic) | 2600 | 85 | –
13 | Cc1ccccc1-n1nc(C)c2c1NC(=O)[C@H](C)S[C@@H]2c1ccc(Oc2ccccc2C(=O)O)cc1 (racemic) | – | – | EC50 (Bile acid receptor): Not Active
14 | Cc1ccccc1-n1nc(C)c2c1NC(=O)[C@H](C)S[C@@H]2c1ccc(Oc2cccc(C(=O)O)c2)cc1 (racemic) | – | – | EC50 (Bile acid receptor): Not Active
15 | Cc1ccccc1-n1nc(C)c2c1NC(=O)[C@H](C)S[C@@H]2c1ccc(Oc2ccc(C(=O)O)cc2)cc1 (racemic) | – | – | EC50 (Bile acid receptor): Not Active
16 | Cc1ccccc1-n1nc(C)c2c1NC(=O)[C@H](C)S[C@@H]2c1ccc(OCc2ccccc2)cc1 (racemic) | – | – | EC50 (Bile acid receptor): Not Active
17 | Cc1cccc(-n2nc(C)c3c2NC(=O)[C@H](C)S[C@@H]3c2ccc(Oc3ccccc3)cc2)c1 (racemic) | 2400 | 22 | –
18 | Cc1ccc(-n2nc(C)c3c2NC(=O)[C@H](C)S[C@@H]3c2ccc(Oc3ccccc3)cc2)cc1 (racemic) | 3400 | 11 | –
19 | COc1ccccc1-n1nc(C)c2c1NC(=O)[C@H](C)S[C@@H]2c1ccc(Oc2ccccc2)cc1 (racemic) | 3300 | 37 | –

Now from value to compound, other results behind:

Row | EC50 (Bile acid receptor; read-out: EC50) [nM] | Efficacy [1] [%] | Compound | other results
20 | 1800 | 84 | Cc1nn(-c2ccccc2Br)c2c1C(c1ccc(Oc3ccccc3)cc1)SC(C)C(=O)N2 (mixture of isomers) | –
21 | 990 | 24 | Cc1ccccc1-n1nc(C)c2c1NC(=O)[C@H](C)S[C@@H]2c1ccc(-c2ccccc2)cc1 (racemic) | –
22 | 1100 | 50 | COc1ccccc1-c1ccc([C@H]2S[C@@H](C)C(=O)Nc3c2c(C)nn3-c2ccccc2C)cc1 (racemic) | –
23 | 1800 | 41 | COc1cccc(-c2ccc([C@H]3S[C@@H](C)C(=O)Nc4c3c(C)nn4-c3ccccc3C)cc2)c1 (racemic) | –
24 | 1200 | 38 | COc1ccc(-c2ccc([C@H]3S[C@@H](C)C(=O)Nc4c3c(C)nn4-c3ccccc3C)cc2)cc1 (racemic) | –
25 | 1400 | 68 | Cc1ccccc1-n1nc(C)c2c1NC(=O)[C@H](C)S[C@@H]2c1ccc(-c2ccsc2)cc1 (racemic) | –
26 | 1500 | 17 | Cc1ccccc1-n1nc(C)c2c1NC(=O)[C@H](C)S[C@@H]2c1ccc(-c2cc3ccccc3o2)cc1 (racemic) | –
27 | 1300 | 118 | Cc1ccccc1-n1nc(C)c2c1NC(=O)[C@H](C)S[C@@H]2c1ccc(Oc2ccccc2)cc1 (racemic) | –
28 | 1700 | 240 | COc1ccccc1Oc1ccc([C@H]2S[C@@H](C)C(=O)Nc3c2c(C)nn3-c2ccccc2C)cc1 (racemic) | Activity [2]: Active; Activity [3]: Dose-dependent effect; Activity [4]: inactive
29 | 1700 | 120 | COc1cccc(Oc2ccc([C@H]3S[C@@H](C)C(=O)Nc4c3c(C)nn4-c3ccccc3C)cc2)c1 (racemic) | –
30 | 2200 | 70 | COc1ccc(Oc2ccc([C@H]3S[C@@H](C)C(=O)Nc4c3c(C)nn4-c3ccccc3C)cc2)cc1 (racemic) | –
31 | 1900 | 130 | COc1cc([C@H]2S[C@@H](C)C(=O)Nc3c2c(C)nn3-c2ccccc2C)ccc1Oc1ccccc1 (racemic) | –
32 | 1100 | 190 | CCc1ccccc1-n1nc(C)c2c1NC(=O)[C@H](C)S[C@@H]2c1ccc(Oc2ccccc2)cc1 (racemic) | Activity [2]: Active; Activity [3]: Dose-dependent effect; Activity [4]: Dose-dependent effect
33 | 1100 | 240 | CCCc1ccccc1-n1nc(C)c2c1NC(=O)[C@H](C)S[C@@H]2c1ccc(Oc2ccccc2)cc1 (racemic) | Activity [2]: Active; Activity [3]: Dose-dependent effect; Activity [4]: inactive
34 | 1900 | 174 | Cc1nn(-c2ccccc2C(C)C)c2c1[C@@H](c1ccc(Oc3ccccc3)cc1)S[C@@H](C)C(=O)N2 (racemic) | –
35 | 2000 | 50 | Cc1nn(-c2ccccc2C(F)(F)F)c2c1C(c1ccc(Oc3ccccc3)cc1)SC(C)C(=O)N2 (racemic) | –
36 | 1300 | 130 | Cc1nn(-c2ccccc2I)c2c1C(c1ccc(Oc3ccccc3)cc1)SC(C)C(=O)N2 (racemic) | –

Source: ChEMBL document CHEMBL2034830, “Pyrazole[3,4-e][1,4]thiazepin-7-one derivatives as a novel class of Farnesoid X Receptor (FXR) agonists” (Bioorg Med Chem, 2012)
